Activity calls are given as the source filed them.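 How the source made its calls, unless noted: active means viability at or under a set limit in both replicates, limit being median viability minus 3 SD (cut at about 48% in these data, passing the limit was not always enough); inconclusive means at or under the limit in just one replicate; inactive means at or above the limit in both replicates.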
Legend:
[1] = reducers of endogenous Her2 protein level, primary screen, SKBR3 breast tumor cells, AlphaScreen, ATP viability (AID 461;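 active means Her2 level under about 52% in both replicate screens, with viability over 70% of control, limit read from the data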;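 on Her2 level: lower value means less Her2 protein in the cells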;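 on viability: percent of carrier control wells set as 100% viability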); conditions: 18-24 h, measured here: SKBR3 viability, ATP luminescence, at 10 µM
[2] = target: Receptor tyrosine-protein kinase erbB-2 (Homo sapiens) (UniProt P04626); assay: as above; conditions: 18-24 h, at 10 µM, stronger effect = lower value
Sequence of Receptor tyrosine-protein kinase erbB-2 (Homo sapiens) (P04626 whole entry, looked up): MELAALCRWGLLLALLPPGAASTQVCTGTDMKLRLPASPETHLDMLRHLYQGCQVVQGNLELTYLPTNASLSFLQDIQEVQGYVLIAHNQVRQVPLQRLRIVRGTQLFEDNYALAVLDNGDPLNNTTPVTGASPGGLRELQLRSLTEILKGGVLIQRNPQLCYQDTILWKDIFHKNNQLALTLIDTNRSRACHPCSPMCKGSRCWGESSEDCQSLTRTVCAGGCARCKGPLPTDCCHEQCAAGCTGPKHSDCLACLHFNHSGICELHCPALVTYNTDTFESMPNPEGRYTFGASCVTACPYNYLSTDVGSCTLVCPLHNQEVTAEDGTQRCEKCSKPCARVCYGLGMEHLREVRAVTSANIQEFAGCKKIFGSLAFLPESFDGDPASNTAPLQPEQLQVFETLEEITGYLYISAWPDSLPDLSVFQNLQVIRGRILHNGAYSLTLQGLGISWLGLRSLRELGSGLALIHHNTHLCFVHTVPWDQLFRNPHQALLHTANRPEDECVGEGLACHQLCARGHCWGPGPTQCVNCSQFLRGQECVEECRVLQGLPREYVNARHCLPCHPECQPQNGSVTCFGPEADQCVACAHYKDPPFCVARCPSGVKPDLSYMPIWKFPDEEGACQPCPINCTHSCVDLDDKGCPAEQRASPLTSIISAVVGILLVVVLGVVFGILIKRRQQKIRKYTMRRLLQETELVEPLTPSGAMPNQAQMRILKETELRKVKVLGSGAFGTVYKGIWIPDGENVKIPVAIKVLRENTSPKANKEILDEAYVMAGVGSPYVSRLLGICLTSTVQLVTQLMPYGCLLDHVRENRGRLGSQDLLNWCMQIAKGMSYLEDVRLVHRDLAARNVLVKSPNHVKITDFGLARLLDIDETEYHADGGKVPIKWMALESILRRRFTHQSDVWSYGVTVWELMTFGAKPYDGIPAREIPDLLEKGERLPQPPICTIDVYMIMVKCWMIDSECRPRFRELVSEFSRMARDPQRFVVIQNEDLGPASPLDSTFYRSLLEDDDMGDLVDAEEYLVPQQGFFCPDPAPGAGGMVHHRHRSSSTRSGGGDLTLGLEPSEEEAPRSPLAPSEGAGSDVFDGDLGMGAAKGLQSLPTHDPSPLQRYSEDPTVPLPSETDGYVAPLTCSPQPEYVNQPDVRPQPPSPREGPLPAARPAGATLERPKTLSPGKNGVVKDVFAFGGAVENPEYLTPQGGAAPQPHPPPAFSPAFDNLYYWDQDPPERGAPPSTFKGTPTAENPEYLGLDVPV

[3] = SK-BR-3 cell growth inhibitors, pilot screen, 24 h, human (AID 572;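 active means viability at or below 10% of carrier control in both of two separate runs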;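 further: compound exposure lasted between 18 and 24 h rather than exactly 24 h; 100% = carrier-treated control wells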); conditions: SK-BR-3 viability, CellTiter-Glo luminescence, at 10 µM, stronger effect = lower value
[4] = HUVEC growth inhibition – cell-based, human, primary screen (AID 575;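 active means viability at or below 30% in both replicate assays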;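 further: 100% = median of untreated cell wells with 0.1% DMSO on each plate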); conditions: HUVEC proliferation, CellTiter-Glo luminescence, 72 h; at 10 µM; stronger effect = lower value
In short: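 Timing: 72 h treatment at 37 °C; material: HUVEC primary cells; technique: CellTiter-Glo luminescence measuring cellular ATP; controls: vehicle and MePR control wells; measure: percent of median DMSO-control luminescence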

[5] = growth inhibitors of H69AR lung tumor, primary screen, human, duplicate replicates (AID 580); conditions: H69AR lung tumor cells viability, ATP luminescence, 72 h; at 10 µM; stronger effect = lower value;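 further: 100% = mean luminescence of untreated wells and 0% = no signal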
[6] = reversal of MRP1-mediated doxorubicin resistance, pilot screen, H69AR cells, doxorubicin co-treatment (AID 601;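 active means viability loss from added drug above about 55%, and viability with drug at most 40%, in both replicates, limit read from the data, passing the limit was not always enough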); conditions: CellTiter-Glo, 72 h, at 10 µM; for differential viability (reversal): stronger effect = higher value
[7] = 384-well plate pilot, post-Golgi transport modulator project, inhibition of yeast transport mutant growth (AID 636; in the data active means inhibition above about 31%); conditions: absorbance 615 nm, about 18 h, stronger effect = higher value
[8] = growth suppression of yeast trafficking mutant, preliminary HTS, modulators of trafficking downstream of Golgi apparatus project, 1536-format plate, OD 615 nm (AID 637; in the data active means inhibition above about 30%); conditions: yeast transport mutant growth, absorbance 615 nm, 18 h; stronger effect = higher value
[9] = H69AR cells + 2 uM doxorubicin, measured here: viability with 2 uM doxorubicin, stronger effect = lower value
[10] = H69AR cells, compound alone cytotoxicity

| Compound | viability [1] [%] | Her2 level [2] | viability [3] | viability [4] | viability [5] | differential viability (reversal) ([6]; H69AR cells + 2 uM doxorubicin) | viability [6, 9] [%] | viability [6, 10] [%] | inhibition [7] | inhibition [8] |
| --- | --- | --- | --- | --- | --- | --- | --- | --- | --- | --- |
| COc1cccc(NC(=O)Nc2cccs2)c1 | 93 | 79% (inactive) | 93% (inactive) | 75% (inactive) | 79.5% (inactive) | 1.41% (inactive) | 78.1 | 79.5 | -6.53% (inactive) | -2.3% (inactive) |
| CC(C)COc1ccc(C2NC(=O)NC2=O)cc1 (stereo not given) | 85.5 | 106% (inactive) | 85.5% (inactive) | 96.3% (inactive) | 103% (inactive) | -0.53% (inactive) | 103 | 103 | -0.52% (inactive) | -8.67% (inactive) |
| Cc1cnc(C(=O)OCC(=O)Nc2ccc(Cl)cc2Cl)cn1 | 89.5 | 100% (inactive) | 89.5% (inactive) | 90.5% (inactive) | 103% (inactive) | 16.4% (inactive) | 86.3 | 103 | -8.49% (inactive) | 2.38% (inactive) |
| CCCn1c(=O)c2ccccc2n2c(SCCOc3ccccc3F)nnc12 | 72 | 102% (inactive) | 72% (inactive) | 85.2% (inactive) | 88.8% (inactive) | 18.1% (inactive) | 70.7 | 88.8 | 2.08% (inactive) | -6.72% (inactive) |
| O=C(NC12CC3CC(CC(C3)C1)C2)c1cncc(O)c1 | 104 | 89% (inactive) | 104% (inactive) | 88.2% (inactive) | 85.6% (inactive) | -9.31% (inactive) | 94.9 | 85.6 | -6.36% (inactive) | 0.32% (inactive) |
| CCOC(=O)c1cnc(SCC)[nH]c1=O | 84.5 | 101% (inactive) | 84.5% (inactive) | 84.4% (inactive) | 97% (inactive) | -5.68% (inactive) | 103 | 97 | -1.92% (inactive) | -8% (inactive) |
| Cc1nc(SCC#N)c2c(C)c(C)sc2n1 | 128 | 107% (inactive) | 128% (inactive) | 98.6% (inactive) | 98.4% (inactive) | 9.83% (inactive) | 88.6 | 98.4 | -5.33% (inactive) | -0.65% (inactive) |
| CCOC(=O)Cc1nn2c(=O)cc(C)nc2s1 | 116 | 111% (inactive) | 116% (inactive) | 102% (inactive) | 102% (inactive) | 2.55% (inactive) | 99.4 | 102 | -1.07% (inactive) | 1.64% (inactive) |
| COc1ccc(C(c2nnnn2C2CCCC2)N2CCN(C3CCCC3)CC2)cc1OC (stereo not given) | 89.5 | 84% (inactive) | 89.5% (inactive) | 84.7% (inactive) | 106% (inactive) | 28.3% (inactive) | 77.7 | 106 | -7.26% (inactive) | -2.22% (inactive) |
| Cc1cc(Cl)cc2c1NC(=O)[C@]21[C@@H]2C(=O)N(Cc3ccccc3)C(=O)[C@@H]2[C@@H]2CCCN21 | 100 | 81% (inactive) | 100% (inactive) | 78% (inactive) | 78.1% (inactive) | -2.8% (inactive) | 80.9 | 78.1 | -3.77% (inactive) | 4.29% (inactive) |
| CCCn1c(N2CCN(CC(=O)Nc3ccc4c(c3)OCCO4)CC2)nc2ccccc21 | 88.5 | 96% (inactive) | 88.5% (inactive) | 87.4% (inactive) | 88.9% (inactive) | 0.63% (inactive) | 88.3 | 88.9 | -6.18% (inactive) | 4.59% (inactive) |
| CCC1=C(C(=O)OC)C(c2cc(OC)ccc2OC)C(C#N)=C(N)O1 (stereo not given) | 99.5 | 87.5% (inactive) | 99.5% (inactive) | 71.9% (inactive) | 87.2% (inactive) | -0.035% (inactive) | 87.2 | 87.2 | -6.67% (inactive) | -0.98% (inactive) |
| CC(C)OCCCNC(=O)c1cc2c(s1)CS(=O)(=O)C2 | 99 | 104% (inactive) | 99% (inactive) | 90.3% (inactive) | 94.6% (inactive) | -1.46% (inactive) | 96.1 | 94.6 | 1.03% (inactive) | -8.5% (inactive) |
| CCC(Sc1ccc(C(=O)O)cc1)C(=O)O (stereo not given) | 86.5 | 96% (inactive) | 86.5% (inactive) | 95.2% (inactive) | 93.9% (inactive) | 3.74% (inactive) | 90.2 | 93.9 | -1.97% (inactive) | -10% (inactive) |
| Cc1cccc(C2c3c(n(C)c(=O)n(C)c3=O)N=C3c4ccccc4C(=O)C32)c1 (stereo not given) | 101 | 82.5% (inactive) | 101% (inactive) | 43.8% (inactive) | 24.3% (active) | -9.63% (inactive) | 34 | 24.3 | -7.47% (inactive) | 0.32% (inactive) |
| CCOc1ccc(CNC(=O)C2CCCN(S(C)(=O)=O)C2)cc1OC (stereo not given) | 77 | 133% (inactive) | 77% (inactive) | 102% (inactive) | 98.8% (inactive) | 7.88% (inactive) | 90.9 | 98.8 | -1.67% (inactive) | 0.17% (inactive) |

| Compound | viability [1] [%] | Her2 level [2] | viability [3] | viability [4] | viability [5] | differential viability (reversal) ([6]; H69AR cells + 2 uM doxorubicin) | viability [6, 9] [%] | viability [6, 10] [%] | inhibition [7] | inhibition [8] |
| --- | --- | --- | --- | --- | --- | --- | --- | --- | --- | --- |
| O=C(Nc1cccc(C(F)(F)F)c1)c1cccnc1N1CCCC1 | 99 | 102% (inactive) | 99% (inactive) | 102% (inactive) | 95% (inactive) | -6.8% (inactive) | 102 | 95 | -2% (inactive) | -1.29% (inactive) |
| Cc1c[nH]c2cccc(OCC(O)CNC(C)(C)C)c12 (stereo not given) | 91.5 | 96% (inactive) | 91.5% (inactive) | 100% (inactive) | 88.3% (inactive) | 0.28% (inactive) | 88 | 88.3 | -3.6% (inactive) | 17.8% (inactive) |
| Cc1nn(C)cc1NC(=O)CCSc1nc(-c2ccco2)cc(C(F)(F)F)n1 | 90.5 | 104% (inactive) | 90.5% (inactive) | 102% (inactive) | 87.3% (inactive) | 5.31% (inactive) | 81.9 | 87.3 | -4.4% (inactive) | 23.9% (inactive) |
| CCOc1ccc(NC(=O)CSc2nnnn2CC(=O)O)cc1 | 104 | 98% (inactive) | 104% (inactive) | 96% (inactive) | 95.7% (inactive) | -4.13% (inactive) | 99.8 | 95.7 | -3.16% (inactive) | -5.65% (inactive) |
| CCOc1ccc2nc(SCC(=O)N3CCCCCC3)c(C#N)cc2c1 | 95 | 82.5% (inactive) | 95% (inactive) | 87.5% (inactive) | 86.2% (inactive) | -3.21% (inactive) | 89.4 | 86.2 | -5.87% (inactive) | 3.28% (inactive) |
| Cc1ccc(C)c(OCC(O)CN2C(C)CCCC2C)c1 (stereo not given) | 70 | 98% (inactive) | 70% (inactive) | 96.2% (inactive) | 83.8% (inactive) | 0.415% (inactive) | 83.4 | 83.8 | -0.53% (inactive) | -0.95% (inactive) |
| CC(C)(C)NC(=O)C(c1ccco1)N(C(=O)Cn1nnc(-c2ccc(F)cc2)n1)c1ccccc1F (stereo not given) | 99 | 84% (inactive) | 99% (inactive) | 96% (inactive) | 99.3% (inactive) | -11% (inactive) | 110 | 99.3 | -5.54% (inactive) | 21.8% (inactive) |
| CCNC(=O)CC(=O)Nc1ccccc1C(=O)O | 104 | 99.5% (inactive) | 104% (inactive) | 125% (inactive) | 103% (inactive) | 5.93% (inactive) | 96.9 | 103 | -5.95% (inactive) | -2.67% (inactive) |
| O=C(CCn1nc(-c2ccc(Cl)cc2)ccc1=O)N1CCN(c2ccccn2)CC1 | 96.5 | 92.5% (inactive) | 96.5% (inactive) | 101% (inactive) | 91.1% (inactive) | -4.79% (inactive) | 95.9 | 91.1 | -3.42% (inactive) | -3.87% (inactive) |
| Cc1csc(NC(=O)CSc2nsc(SCC(=O)Nc3nc(C)cs3)c2C#N)n1 | 94.5 | 69% (inactive) | 94.5% (inactive) | 58.7% (inactive) | 6.57% (active) | -1.3% (inactive) | 7.88 | 6.57 | -6.67% (inactive) | -1.43% (inactive) |
| O=c1[nH]cnc2c1C1(CCCC1)Cc1ccccc1-2 | 95.5 | 90% (inactive) | 95.5% (inactive) | 93.1% (inactive) | 100% (inactive) | 11.5% (inactive) | 88.7 | 100 | -0.26% (inactive) | -0.5% (inactive) |
| COc1ccc2c(c1)[nH]c1c(=O)n(CC3CCCO3)cnc12 (stereo not given) | 86 | 94% (inactive) | 86% (inactive) | 97.2% (inactive) | 90.5% (inactive) | -4.4% (inactive) | 94.9 | 90.5 | -3.42% (inactive) | -6.39% (inactive) |
| O=C(NCC(=O)N1CCC(N2CCCCC2)CC1)C1CCCCC1 | 88.5 | 108% (inactive) | 88.5% (inactive) | 106% (inactive) | 94.4% (inactive) | 1.99% (inactive) | 92.5 | 94.4 | -5.84% (inactive) | -4.43% (inactive) |
| Cn1c(COc2ccc(Cl)cc2)nnc1SCC(=O)NC1CCCCC1 | 77 | 108% (inactive) | 77% (inactive) | 89.5% (inactive) | 103% (inactive) | 9.25% (inactive) | 94 | 103 | 2.13% (inactive) | 20.8% (inactive) |
| Cn1c(=O)cc(SCC(=O)N2CCOCC2)c2ccc(Cl)cc21 | 108 | 99.5% (inactive) | 108% (inactive) | 76.1% (inactive) | 93.2% (inactive) | 9.88% (inactive) | 83.3 | 93.2 | -2.37% (inactive) | -1.61% (inactive) |

Source: PubChem BioAssay
